Assay results as given in ChEMBL document CHEMBL4689842, “EUbOPEN Chemogenomics Library wave 1” (2021).

Test system: HEK-293T
Assay: Multiplex assay against HEK293T;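 as to Population Tubulin-Different-Phenotype (%): share of the cells with healthy nuclei that show this phenotype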
Format: toxicity, cell-based
Conditions: human
How it was run: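 Hoechst33342, BioTracker Green Microtubule Cytoskeleton Dye, MitoTracker Red and Annexin V Alexa Fluor 680 were added to live cells at seeding, and imaging on a CQ1 microscope at 37°C and 5% CO2 followed compound addition. Gating by CellPathfinder machine learning separated cells into Hoechst high-intensity objects or normal cells, then normal cells into healthy, pyknosed or fragmented nuclei, then pyknosed cells into mitotic or apoptotic. Per cents of healthy-nucleus cells are reported for the tubulin, mitochondrial-mass and membrane-permeability phenotypes.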

[1] = 12 h, 1 µM, compound concentration 1 uM, replicate 1
[2] = 12 h, 1 µM, compound concentration 1 uM, replicate 2
[3] = 12 h, 10 µM, compound concentration 10 uM, replicate 1
[4] = 12 h, 10 µM, compound concentration 10 uM, replicate 2
[5] = 24 h, 1 µM, compound concentration 1 uM, replicate 1
[6] = 24 h, 1 µM, compound concentration 1 uM, replicate 2
[7] = 24 h, 10 µM, compound concentration 10 uM, replicate 1
[8] = 24 h, 10 µM, compound concentration 10 uM, replicate 2
[9] = 48 h, 1 µM, compound concentration 1 uM, replicate 1
[10] = 48 h, 1 µM, compound concentration 1 uM, replicate 2
[11] = 48 h, 10 µM, compound concentration 10 uM, replicate 1
[12] = 48 h, 10 µM, compound concentration 10 uM, replicate 2

Compound: O=C(c1cc2c(cc1F)OC(c1ccc(F)cc1)(c1ccc(Cl)cc1Cl)O2)N1CCOCC1 (centres undefined)
- Population Apoptotic (%) [1]: 45%
- Population Fragmented Nuclei (%) [1]: 17%
- Population Healthy Nuclei (%) [1]: 37%
- Population Hoechst High Intensity Objects (%) [1]: 12%
- Population Membrane Permeable-Phenotype (%) [1]: 1%
- Population Mitochondria Different-Phenotype (%) [1]: 87%
- Population Mitotic Cells (%) [1]: 54%
- Population Normal (%) [1]: 87%
- Population Pyknosed Nuclei (%) [1]: 44%
- Population Tubulin-Different-Phenotype (%) [1]: 54%
- Total Cell Count [1]: 214
- Population Apoptotic (%) [2]: 16%
- Population Fragmented Nuclei (%) [2]: 5%
- Population Healthy Nuclei (%) [2]: 35%
- Population Hoechst High Intensity Objects (%) [2]: 5%
- Population Membrane Permeable-Phenotype (%) [2]: 3%
- Population Mitochondria Different-Phenotype (%) [2]: 24%
- Population Mitotic Cells (%) [2]: 84%
- Population Normal (%) [2]: 94%
- Population Pyknosed Nuclei (%) [2]: 59%
- Population Tubulin-Different-Phenotype (%) [2]: 23%
- Total Cell Count [2]: 268
- Population Apoptotic (%) [3]: 64%
- Population Fragmented Nuclei (%) [3]: 10%
- Population Healthy Nuclei (%) [3]: 17%
- Population Hoechst High Intensity Objects (%) [3]: 17%
- Population Membrane Permeable-Phenotype (%) [3]: 0%
- Population Mitochondria Different-Phenotype (%) [3]: 94%
- Population Mitotic Cells (%) [3]: 35%
- Population Normal (%) [3]: 82%
- Population Pyknosed Nuclei (%) [3]: 72%
- Population Tubulin-Different-Phenotype (%) [3]: 97%
- Total Cell Count [3]: 264
- Population Apoptotic (%) [4]: 54%
- Population Fragmented Nuclei (%) [4]: 8%
- Population Healthy Nuclei (%) [4]: 8%
- Population Hoechst High Intensity Objects (%) [4]: 9%
- Population Mitochondria Different-Phenotype (%) [4]: 58%
- Population Mitotic Cells (%) [4]: 45%
- Population Normal (%) [4]: 90%
- Population Pyknosed Nuclei (%) [4]: 82%
- Population Tubulin-Different-Phenotype (%) [4]: 83%
- Total Cell Count [4]: 153
- Population Apoptotic (%) [5]: 48%
- Population Fragmented Nuclei (%) [5]: 15%
- Population Healthy Nuclei (%) [5]: 34%
- Population Hoechst High Intensity Objects (%) [5]: 15%
- Population Membrane Permeable-Phenotype (%) [5]: 0%
- Population Mitochondria Different-Phenotype (%) [5]: 79%
- Population Mitotic Cells (%) [5]: 51%
- Population Normal (%) [5]: 84%
- Population Pyknosed Nuclei (%) [5]: 50%
- Population Tubulin-Different-Phenotype (%) [5]: 43%
- Total Cell Count [5]: 216
- Population Apoptotic (%) [6]: 14%
- Population Fragmented Nuclei (%) [6]: 3%
- Population Healthy Nuclei (%) [6]: 60%
- Population Hoechst High Intensity Objects (%) [6]: 3%
- Population Membrane Permeable-Phenotype (%) [6]: 1%
- Population Mitochondria Different-Phenotype (%) [6]: 36%
- Population Mitotic Cells (%) [6]: 85%
- Population Normal (%) [6]: 96%
- Population Pyknosed Nuclei (%) [6]: 35%
- Population Tubulin-Different-Phenotype (%) [6]: 39%
- Total Cell Count [6]: 330
- Population Fragmented Nuclei (%) [7]: 11%
- Population Healthy Nuclei (%) [7]: 19%
- Population Hoechst High Intensity Objects (%) [7]: 16%
- Population Membrane Permeable-Phenotype (%) [7]: 2%
- Population Mitochondria Different-Phenotype (%) [7]: 86%
- Population Normal (%) [7]: 83%
- Population Pyknosed Nuclei (%) [7]: 68%
- Population Tubulin-Different-Phenotype (%) [7]: 95%
- Total Cell Count [7]: 274
- Population Apoptotic (%) [8]: 53%
- Population Fragmented Nuclei (%) [8]: 9%
- Population Healthy Nuclei (%) [8]: 13%
- Population Hoechst High Intensity Objects (%) [8]: 7%
- Population Membrane Permeable-Phenotype (%) [8]: 10%
- Population Mitochondria Different-Phenotype (%) [8]: 63%
- Population Mitotic Cells (%) [8]: 46%
- Population Normal (%) [8]: 92%
- Population Pyknosed Nuclei (%) [8]: 77%
- Population Tubulin-Different-Phenotype (%) [8]: 89%
- Total Cell Count [8]: 154
- Population Apoptotic (%) [9]: 57%
- Population Fragmented Nuclei (%) [9]: 16%
- Population Healthy Nuclei (%) [9]: 44%
- Population Hoechst High Intensity Objects (%) [9]: 18%
- Population Membrane Permeable-Phenotype (%) [9]: 0%
- Population Mitochondria Different-Phenotype (%) [9]: 48%
- Population Mitotic Cells (%) [9]: 42%
- Population Normal (%) [9]: 81%
- Population Pyknosed Nuclei (%) [9]: 38%
- Population Tubulin-Different-Phenotype (%) [9]: 40%
- Total Cell Count [9]: 232
- Population Apoptotic (%) [10]: 22%
- Population Fragmented Nuclei (%) [10]: 5%
- Population Healthy Nuclei (%) [10]: 76%
- Population Hoechst High Intensity Objects (%) [10]: 3%
- Population Membrane Permeable-Phenotype (%) [10]: 2%
- Population Mitochondria Different-Phenotype (%) [10]: 11%
- Population Mitotic Cells (%) [10]: 77%
- Population Normal (%) [10]: 96%
- Population Pyknosed Nuclei (%) [10]: 18%
- Population Tubulin-Different-Phenotype (%) [10]: 29%
- Total Cell Count [10]: 557
- Population Apoptotic (%) [11]: 53%
- Population Fragmented Nuclei (%) [11]: 16%
- Population Healthy Nuclei (%) [11]: 26%
- Population Hoechst High Intensity Objects (%) [11]: 10%
- Population Membrane Permeable-Phenotype (%) [11]: 19%
- Population Mitochondria Different-Phenotype (%) [11]: 33%
- Population Mitotic Cells (%) [11]: 46%
- Population Normal (%) [11]: 89%
- Population Pyknosed Nuclei (%) [11]: 57%
- Population Tubulin-Different-Phenotype (%) [11]: 87%
- Total Cell Count [11]: 264
- Population Apoptotic (%) [12]: 58%
- Population Fragmented Nuclei (%) [12]: 8%
- Population Healthy Nuclei (%) [12]: 24%
- Population Hoechst High Intensity Objects (%) [12]: 8%
- Population Membrane Permeable-Phenotype (%) [12]: 25%
- Population Mitochondria Different-Phenotype (%) [12]: 61%
- Population Mitotic Cells (%) [12]: 41%
- Population Normal (%) [12]: 91%
- Population Pyknosed Nuclei (%) [12]: 66%
- Population Tubulin-Different-Phenotype (%) [12]: 83%
- Total Cell Count [12]: 158
